In brackets after ≈: the same amount, converted by molar mass.
What was measured:
Assay type in all cases: functional
Staphylococcus aureus [1] = experiment: Antibacterial activity against quinolone-resistant Staphylococcus aureus CCARM 3505 assessed as bacterial growth inhibition measured during 24 hrs incubation at 37 degC by two-fold serial dilution technique; conditions: CCARM 3505, 24 h
Procedure, shortened: (§1)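 Clinical isolates grown to mid-log phase in Mueller-Hinton broth, diluted 1000-fold, inoculated at 10⁵ CFU/mL in MHB in 96-well microtiter plates. Two-fold serial dilutions gave final concentrations of […]. Oxacillin and norfloxacin were the positive controls. Growth was read as absorbance at 650 nm. MIC is the lowest concentration giving complete growth inhibition.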

Staphylococcus aureus [2] = experiment: Antibacterial activity against quinolone-resistant Staphylococcus aureus CCARM 3519 assessed as bacterial growth inhibition measured during 24 hrs incubation at 37 degC by two-fold serial dilution technique; conditions: CCARM 3519, 24 h; procedure, shortened: as §1
Staphylococcus aureus [3] = experiment: Antibacterial activity against methicillin-resistant Staphylococcus aureus CCARM 3506 assessed as bacterial growth inhibition measured during 24 hrs incubation at 37 degC by two-fold serial dilution technique; conditions: CCARM 3506, 24 h; procedure, shortened: as §1
Staphylococcus aureus [4] = experiment: Antibacterial activity against methicillin-resistant Staphylococcus aureus CCARM 3167 assessed as bacterial growth inhibition measured during 24 hrs incubation at 37 degC by two-fold serial dilution technique; conditions: CCARM 3167, 24 h; procedure, shortened: as §1

Row | Structure (SMILES) | MIC (Staphylococcus aureus [1]) [µg/mL] | MIC (Staphylococcus aureus [2]) [µg/mL] | MIC (Staphylococcus aureus [3]) [µg/mL] | MIC (Staphylococcus aureus [4]) [µg/mL]
1 | Cc1nn(-c2ccccc2)c(Oc2ccc(F)cc2)c1/C=C1\SC(=S)N([C@H](C(=O)O)C(C)C)C1=O | 8 (≈ 15.6 µM) | 8 (≈ 15.6 µM) | 8 (≈ 15.6 µM) | 8 (≈ 15.6 µM)
2 | Cc1nn(-c2ccccc2)c(Oc2ccc3ccccc3c2)c1/C=C1\SC(=S)N([C@H](C(=O)O)C(C)C)C1=O | 8 (≈ 14.7 µM) | 8 (≈ 14.7 µM) | 8 (≈ 14.7 µM) | 4 (≈ 7.36 µM)
3 | Cc1nn(-c2ccccc2)c(Oc2ccccc2)c1/C=C1\SC(=S)N(CC(=O)O)C1=O | > 64 | > 64 | > 64 | > 64
4 | CCC(C)[C@@H](C(=O)O)N1C(=O)/C(=C/c2c(C)nn(-c3ccccc3)c2Oc2ccc(OC)cc2)SC1=S (stereo partly drawn) | 4 (≈ 7.44 µM) | 4 (≈ 7.44 µM) | 4 (≈ 7.44 µM) | 4 (≈ 7.44 µM)
5 | Cc1nn(-c2ccccc2)c(Oc2ccc3ccccc3c2)c1/C=C1\SC(=S)N(CC(=O)O)C1=O | 8 (≈ 15.9 µM) | 8 (≈ 15.9 µM) | 8 (≈ 15.9 µM) | 8 (≈ 15.9 µM)
6 | Cc1ccccc1Oc1c(/C=C2\SC(=S)N([C@H](C(=O)O)C(C)C)C2=O)c(C)nn1-c1ccccc1 | 8 (≈ 15.8 µM) | 8 (≈ 15.8 µM) | 8 (≈ 15.8 µM) | 4 (≈ 7.88 µM)
7 | Cc1nn(-c2ccccc2)c(Oc2ccc(Cl)cc2Cl)c1/C=C1\SC(=S)N([C@@H](CC(C)C)C(=O)O)C1=O | 4 (≈ 6.94 µM) | 4 (≈ 6.94 µM) | 4 (≈ 6.94 µM) | 4 (≈ 6.94 µM)
8 | Cc1nn(-c2ccccc2)c(Oc2ccccc2Cl)c1/C=C1\SC(=S)N([C@H](C(=O)O)C(C)C)C1=O | 8 (≈ 15.1 µM) | 4 (≈ 7.57 µM) | 4 (≈ 7.57 µM) | 4 (≈ 7.57 µM)
9 | Cc1nn(-c2ccccc2)c(Oc2ccc(F)cc2)c1/C=C1\SC(=S)N(CC(=O)O)C1=O | > 64 | > 64 | > 64 | > 64
10 | Cc1nn(-c2ccccc2)c(Oc2ccc(Cl)cc2)c1/C=C1\SC(=S)N([C@H](C(=O)O)C(C)C)C1=O | 4 (≈ 7.57 µM) | 4 (≈ 7.57 µM) | 4 (≈ 7.57 µM) | 4 (≈ 7.57 µM)
11 | CCn1cc(C(=O)O)c(=O)c2cc(F)c(N3CCNCC3)cc21 [NORFLOXACIN] | > 64 | > 64 | 4 (≈ 12.5 µM) | 8 (≈ 25.1 µM)
12 | Cc1cccc(Oc2c(/C=C3\SC(=S)N(CC(=O)O)C3=O)c(C)nn2-c2ccccc2)c1 | 32 (≈ 68.7 µM) | 16 (≈ 34.4 µM) | 16 (≈ 34.4 µM) | 16 (≈ 34.4 µM)
13 | CCC(C)[C@@H](C(=O)O)N1C(=O)/C(=C/c2c(C)nn(-c3ccccc3)c2Oc2ccccc2OC)SC1=S (stereo partly drawn) | 16 (≈ 29.8 µM) | 16 (≈ 29.8 µM) | 16 (≈ 29.8 µM) | 16 (≈ 29.8 µM)
14 | Cc1nn(-c2ccccc2)c(Oc2cccc(C(F)(F)F)c2)c1/C=C1\SC(=S)N([C@H](C(=O)O)C(C)C)C1=O | 8 (≈ 14.2 µM) | 8 (≈ 14.2 µM) | 8 (≈ 14.2 µM) | 4 (≈ 7.12 µM)
15 | Cc1cccc(Oc2c(/C=C3\SC(=S)N([C@H](C(=O)O)C(C)C)C3=O)c(C)nn2-c2ccccc2)c1 | 4 (≈ 7.88 µM) | 4 (≈ 7.88 µM) | 8 (≈ 15.8 µM) | 4 (≈ 7.88 µM)
16 | Cc1nn(-c2ccccc2)c(Cl)c1/C=C1\SC(=S)N(CC(=O)O)C1=O | > 64 | > 64 | > 64 | > 64
17 | Cc1ccc(Oc2c(/C=C3\SC(=S)N(CC(=O)O)C3=O)c(C)nn2-c2ccccc2)cc1 | 32 (≈ 68.7 µM) | 32 (≈ 68.7 µM) | 32 (≈ 68.7 µM) | 32 (≈ 68.7 µM)
18 | CCC(C)[C@@H](C(=O)O)N1C(=O)/C(=C/c2c(C)nn(-c3ccccc3)c2Oc2ccc(F)cc2)SC1=S (stereo partly drawn) | 8 (≈ 15.2 µM) | 8 (≈ 15.2 µM) | 4 (≈ 7.61 µM) | 2 (≈ 3.8 µM)
19 | COc1ccc(Oc2c(/C=C3\SC(=S)N(CC(=O)O)C3=O)c(C)nn2-c2ccccc2)cc1 | > 64 | > 64 | > 64 | > 64

Row | Structure (SMILES) | MIC (Staphylococcus aureus [1]) [µg/mL] | MIC (Staphylococcus aureus [2]) [µg/mL] | MIC (Staphylococcus aureus [3]) [µg/mL] | MIC (Staphylococcus aureus [4]) [µg/mL]
20 | Cc1nn(-c2ccccc2)c(Oc2c(Cl)cccc2Cl)c1/C=C1\SC(=S)N(CC(=O)O)C1=O | 32 (≈ 61.5 µM) | 32 (≈ 61.5 µM) | 32 (≈ 61.5 µM) | 32 (≈ 61.5 µM)
21 | CCC(C)[C@@H](C(=O)O)N1C(=O)/C(=C/c2c(C)nn(-c3ccccc3)c2Oc2ccccc2)SC1=S (stereo partly drawn) | 8 (≈ 15.8 µM) | 4 (≈ 7.88 µM) | 4 (≈ 7.88 µM) | 4 (≈ 7.88 µM)
22 | CCC(C)[C@@H](C(=O)O)N1C(=O)/C(=C/c2c(C)nn(-c3ccccc3)c2Oc2ccccc2C)SC1=S (stereo partly drawn) | 4 (≈ 7.67 µM) | 4 (≈ 7.67 µM) | 4 (≈ 7.67 µM) | 2 (≈ 3.83 µM)
23 | Cc1nn(-c2ccccc2)c(Oc2ccc(Br)cc2)c1/C=C1\SC(=S)N([C@H](C(=O)O)C(C)C)C1=O | 4 (≈ 6.99 µM) | 4 (≈ 6.99 µM) | 4 (≈ 6.99 µM) | 2 (≈ 3.49 µM)
24 | Cc1nn(-c2ccccc2)c(Oc2ccccc2Cl)c1/C=C1\SC(=S)N(CC(=O)O)C1=O | 32 (≈ 65.8 µM) | 16 (≈ 32.9 µM) | 16 (≈ 32.9 µM) | 16 (≈ 32.9 µM)
25 | Cc1ccc(Oc2c(/C=C3\SC(=S)N([C@H](C(=O)O)C(C)C)C3=O)c(C)nn2-c2ccccc2)cc1 | 4 (≈ 7.88 µM) | 4 (≈ 7.88 µM) | 4 (≈ 7.88 µM) | 4 (≈ 7.88 µM)
26 | CCC(C)[C@@H](C(=O)O)N1C(=O)/C(=C/c2c(C)nn(-c3ccccc3)c2Oc2cccc(Cl)c2)SC1=S (stereo partly drawn) | 8 (≈ 14.8 µM) | 8 (≈ 14.8 µM) | 8 (≈ 14.8 µM) | 4 (≈ 7.38 µM)
27 | CCC(C)[C@@H](C(=O)O)N1C(=O)/C(=C/c2c(C)nn(-c3ccccc3)c2Oc2ccccc2Cl)SC1=S (stereo partly drawn) | 4 (≈ 7.38 µM) | 4 (≈ 7.38 µM) | 4 (≈ 7.38 µM) | 2 (≈ 3.69 µM)
28 | CCC(C)[C@@H](C(=O)O)N1C(=O)/C(=C/c2c(C)nn(-c3ccccc3)c2Oc2ccc(Br)cc2)SC1=S (stereo partly drawn) | 2 (≈ 3.41 µM) | 2 (≈ 3.41 µM) | 2 (≈ 3.41 µM) | 2 (≈ 3.41 µM)
29 | COc1ccccc1Oc1c(/C=C2\SC(=S)N(CC(=O)O)C2=O)c(C)nn1-c1ccccc1 | > 64 | > 64 | > 64 | > 64
30 | Cc1nn(-c2ccccc2)c(Oc2ccc(Cl)cc2)c1/C=C1\SC(=S)N(CC(=O)O)C1=O | 16 (≈ 32.9 µM) | 16 (≈ 32.9 µM) | 16 (≈ 32.9 µM) | 16 (≈ 32.9 µM)
31 | Cc1nn(-c2ccccc2)c(Oc2c(Cl)cccc2Cl)c1/C=C1\SC(=S)N([C@H](C(=O)O)C(C)C)C1=O | 8 (≈ 14.2 µM) | 16 (≈ 28.4 µM) | 16 (≈ 28.4 µM) | 8 (≈ 14.2 µM)
32 | Cc1nn(-c2ccccc2)c(Oc2cccc(C(F)(F)F)c2)c1/C=C1\SC(=S)N(CC(=O)O)C1=O | 32 (≈ 61.6 µM) | 32 (≈ 61.6 µM) | 32 (≈ 61.6 µM) | 16 (≈ 30.8 µM)
33 | Cc1nn(-c2ccccc2)c(Oc2cccc(Cl)c2)c1/C=C1\SC(=S)N([C@H](C(=O)O)C(C)C)C1=O | 8 (≈ 15.1 µM) | 4 (≈ 7.57 µM) | 4 (≈ 7.57 µM) | 4 (≈ 7.57 µM)
34 | Cc1nn(-c2ccccc2)c(Oc2ccc(Cl)cc2Cl)c1/C=C1\SC(=S)N(CC(=O)O)C1=O | 8 (≈ 15.4 µM) | 8 (≈ 15.4 µM) | 8 (≈ 15.4 µM) | 4 (≈ 7.69 µM)
35 | CCC(C)[C@@H](C(=O)O)N1C(=O)/C(=C/c2c(C)nn(-c3ccccc3)c2Oc2ccc(C)cc2C)SC1=S (stereo partly drawn) | 2 (≈ 3.73 µM) | 2 (≈ 3.73 µM) | 2 (≈ 3.73 µM) | 2 (≈ 3.73 µM)
36 | CCC(C)[C@@H](C(=O)O)N1C(=O)/C(=C/c2c(C)nn(-c3ccccc3)c2Oc2cccc(C(F)(F)F)c2)SC1=S (stereo partly drawn) | 8 (≈ 13.9 µM) | 8 (≈ 13.9 µM) | 8 (≈ 13.9 µM) | 4 (≈ 6.95 µM)
37 | Cc1ccc(Oc2c(/C=C3\SC(=S)N([C@@H](CC(C)C)C(=O)O)C3=O)c(C)nn2-c2ccccc2)c(C)c1 | 4 (≈ 7.47 µM) | 4 (≈ 7.47 µM) | 4 (≈ 7.47 µM) | 4 (≈ 7.47 µM)

From ChEMBL document CHEMBL2321826, “Synthesis and antibacterial evaluation of rhodanine-based 5-aryloxy pyrazoles against selected methicillin resistant and quinolone-resistant Staphylococcus aureus (MRSA and QRSA)” (Eur J Med Chem, 2013)
